Active and inactive are the calls of the source. No cut-off for these calls is given here.
Legend:
[1] = system: HL-60; test: Induction of terminal cell differentiation in human HL60 cells assessed as cell viability at 4 uM by trypan blue exclusion method; assay type: functional; details: read-out: Activity
Procedure, shortened: (§1)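 HL-60 cells preincubated 18 h at 1.2×10^5 cells/ml, then exposed 4 days to samples in DMSO (final 0.1%). Viability by trypan blue exclusion: viable/(viable+dead)×100. Cell counts also taken after 4 days.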

[2] = system: HL-60; test: Induction of terminal cell differentiation in human HL60 cells assessed as cell viability at 8.1 uM by trypan blue exclusion method; assay type: functional; details: read-out: Activity; procedure, shortened: as §1
[3] = system: HL-60; test: Induction of terminal cell differentiation in human HL60 cells assessed as cell viability at 16.2 uM by trypan blue exclusion method; assay type: functional; details: read-out: Activity; procedure, shortened: as §1
[4] = system: HL-60; test: Induction of terminal cell differentiation in human HL60 cells assessed as cell viability at 32.3 uM by trypan blue exclusion method; assay type: functional; details: read-out: Activity; procedure, shortened: as §1
[5] = system: HL-60; test: Induction of terminal cell differentiation in human HL60 cells assessed as cell viability at 64.6 uM by trypan blue exclusion method; assay type: functional; details: read-out: Activity; procedure, shortened: as §1
[6] = system: HL-60; test: Induction of terminal cell differentiation in human HL60 cells assessed as naphthol AS-D chloroacetate esterase activity at 4 uM after 4 days; assay type: functional
Procedure, shortened: (§2)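 HL-60 cells were grown in RPMI 1640 with 5% heat-inactivated calf serum at 37°, 5% CO2. They were diluted to 1.2×10^5 cells/ml, preincubated 18 h, then exposed 4 days to DMSO-dissolved samples (final DMSO 0.1%, matched vehicle controls). Specific esterase (naphthol AS-D chloroacetate) was scored cytochemically with a commercial kit as the percentage of differentiated cells.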

[7] = system: HL-60; test: Induction of terminal cell differentiation in human HL60 cells assessed as naphthol AS-D chloroacetate esterase activity at 8.1 uM after 4 days; assay type: functional; procedure, shortened: as §2
[8] = system: HL-60; test: Induction of terminal cell differentiation in human HL60 cells assessed as naphthol AS-D chloroacetate esterase activity at 16.2 uM after 4 days; assay type: functional; procedure, shortened: as §2
[9] = system: HL-60; test: Induction of terminal cell differentiation in human HL60 cells assessed as naphthol AS-D chloroacetate esterase activity at 32.3 uM after 4 days; assay type: functional; procedure, shortened: as §2
[10] = system: HL-60; test: Cytotoxicity against human HL60 cells at 64.6 uM by naphthol AS-D chloroacetate esterase activity; assay type: cell-based; details: hl-60, 64.6 µM
Procedure, shortened: (§3)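 After 4-day treatment of HL-60 cells (samples in DMSO, final 0.1%), cells stained cytochemically for α-naphthyl acetate esterase or naphthol AS-D chloroacetate esterase.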

[11] = system: HL-60; test: Induction of cell differentiation in human HL60 cells assessed as alpha naphthyl esterase activity at 4 uM after 4 days; assay type: functional
Procedure, shortened: (§4)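 HL-60 cells in RPMI 1640 with 5% heat-inactivated calf serum at 37° under 5% CO2. Log-phase cells diluted to 1.2×10^5 cells/ml and preincubated 18 h, then samples added in DMSO (final 0.1%, DMSO controls). Cells scored after 4 days.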

[12] = system: HL-60; test: Induction of cell differentiation in human HL60 cells assessed as alpha naphthyl esterase activity at 8.1 uM after 4 days; assay type: functional; procedure, shortened: as §4
[13] = system: HL-60; test: Induction of cell differentiation in human HL60 cells assessed as alpha naphthyl esterase activity at 16.2 uM after 4 days; assay type: functional; procedure, shortened: as §4
[14] = system: HL-60; test: Induction of cell differentiation in human HL60 cells assessed as alpha naphthyl esterase activity at 32.3 uM after 4 days; assay type: functional; procedure, shortened: as §4
[15] = system: HL-60; test: Cytotoxicity against human HL60 cells at 64.6 uM by alpha naphthyl esterase activity assay; assay type: cell-based; details: hl-60, 64.6 µM; procedure, shortened: as §3
[16] = system: HL-60; test: Cytotoxicity against human HL60 cells by [3H]thymidine incorporation assay; assay type: cell-based
Procedure, shortened: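 After 4-day sample treatment, 100 μl of HL-60 cells pulsed with 0.5 μCi/ml [3H]thymidine (65 Ci/mmol) for 16 h. Cells harvested and counted by liquid scintillation. Incorporation per 10^6 cells given as sample DPM divided by DMSO-control DPM.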

[17] = system: HL-60; test: Induction of terminal cell differentiation in human HL60 cells assessed as inhibition of [3H]thymidine incorporation at 32.3 uM after 4 days by liquid scintillation; assay type: functional; set-up: scale not given: the % may be the effect or the level left
Procedure, shortened: (§5)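 HL-60 cells were kept in RPMI 1640 with 5% heat-inactivated calf serum and penicillin/streptomycin at 37° under 5% CO2. Log-phase cells were diluted to 1.2×10^5 cells/ml and preincubated 18 h. Samples were added in DMSO (final 0.1%; vehicle controls matched) for 4 days. Aliquots then got 0.5 μCi/ml [3H]thymidine for 16 h more, were harvested and scintillation-counted. % incorporation per 10^6 cells = sample DPM / DMSO-control DPM.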

[18] = system: HL-60; test: Induction of terminal cell differentiation in human HL60 cells assessed as inhibition of [3H]thymidine incorporation at 16.2 uM after 4 days by liquid scintillation; assay type: functional; set-up: scale not given: the % may be the effect or the level left; procedure, shortened: as §5
[19] = system: HL-60; test: Induction of terminal cell differentiation in human HL60 cells assessed as inhibition of [3H]thymidine incorporation at 8.1 uM after 4 days by liquid scintillation; assay type: functional; set-up: scale not given: the % may be the effect or the level left; procedure, shortened: as §5
[20] = system: HL-60; test: Induction of terminal cell differentiation in human HL60 cells assessed as inhibition of [3H]thymidine incorporation at 4 uM after 4 days by liquid scintillation; assay type: functional; set-up: scale not given: the % may be the effect or the level left; procedure, shortened: as §5
[21] = system: HL-60; test: Induction of terminal cell differentiation in human HL60 cells at 4 uM after 4 days by NBT reduction assay; assay type: functional
Procedure, shortened: (§6)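 Log-phase HL-60 cells (RPMI 1640, 5% heat-inactivated calf serum, 37°, 5% CO2) were diluted to 1.2×10^5 cells/ml, preincubated 18 h, then treated 4 days with samples in DMSO (final 0.1%; DMSO controls). 10^6 cells were mixed 1:1 with fresh PBS holding 2 mg/ml NBT and 5 μg/ml TPA, 1 h at 37°. Formazan-positive cells were counted microscopically as % NBT-positive.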

[22] = system: HL-60; test: Induction of terminal cell differentiation in human HL60 cells at 8.1 uM after 4 days by NBT reduction assay; assay type: functional; procedure, shortened: as §6
[23] = system: HL-60; test: Induction of terminal cell differentiation in human HL60 cells at 16.2 uM after 4 days by NBT reduction assay; assay type: functional; procedure, shortened: as §6
[24] = system: HL-60; test: Induction of terminal cell differentiation in human HL60 cells at 32.3 uM after 4 days by NBT reduction assay; assay type: functional; procedure, shortened: as §6
[25] = system: HL-60; test: Cytotoxicity against human HL60 cells at 64.6 uM by NBT reduction assay; assay type: cell-based; details: hl-60, 64.6 µM; procedure, shortened: as §4
[26] = system: Platelet; test: Antiplatelet activity against rabbit platelet assessed as inhibition of arachidonic acid-induced platelet aggregation at 100 ug/ml; assay type: functional; details: Oryctolagus cuniculus
[27] = system: Platelet; test: Antiplatelet activity against rabbit platelet assessed as inhibition of collagen-induced platelet aggregation at 100 ug/ml; assay type: functional; details: Oryctolagus cuniculus
[28] = system: Platelet; test: Antiplatelet activity against rabbit platelet assessed as inhibition of platelet activating factor-induced platelet aggregation at 100 ug/ml; assay type: functional; details: Oryctolagus cuniculus
[29] = Cytotoxicity against human BC1 cells; assay type: functional; details: read-out: ED50 (the source's name)
Procedure, shortened: (§7)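 Cultured human cancer lines and murine P-388 cells. Complete dose-response data from at least five concentrations of test substance, each tested in duplicate.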

[30] = system: HT-1080; test: Cytotoxicity against human HT1080 cells; assay type: functional; details: read-out: ED50 (the source's name); procedure, shortened: as §7
[31] = system: Lu1; test: Cytotoxicity against human Lu1 cells; assay type: functional; details: read-out: ED50 (the source's name); procedure, shortened: as §7
[32] = system: SK-MEL; test: Cytotoxicity against human SK-MEL cells; assay type: functional; details: read-out: ED50 (the source's name); procedure, shortened: as §7
[33] = system: Col2; test: Cytotoxicity against human Col2 cells; assay type: functional; details: read-out: ED50 (the source's name); procedure, shortened: as §7
[34] = system: KB; test: Cytotoxicity against human KB cells; assay type: functional; details: read-out: ED50 (the source's name); procedure, shortened: as §7
[35] = Cytotoxicity against human multidrug-resistant KBV1 cells in presence of vinblastine; assay type: functional; details: KB-V1, read-out: ED50 (the source's name); procedure, shortened: as §7
[36] = Cytotoxicity against human multidrug-resistant KBV1 cells in absence of vinblastine; assay type: functional; details: KB-V1, read-out: ED50 (the source's name); procedure, shortened: as §7
[37] = system: P388; test: Cytotoxicity against mouse P388 cells; assay type: functional; details: read-out: ED50 (the source's name); procedure, shortened: as §7
[38] = system: A-431; test: Cytotoxicity against human A431 cells; assay type: functional; details: read-out: ED50 (the source's name); procedure, shortened: as §7
[39] = system: LNCaP; test: Cytotoxicity against human LNCAP cells; assay type: functional; details: read-out: ED50; procedure, shortened: as §7
[40] = system: ZR-75-1; test: Cytotoxicity against human ZR-75-1 cells; assay type: functional; details: ZR-75-1, read-out: ED50; procedure, shortened: as §7
[41] = Cytotoxicity against human U373 cells; assay type: functional, U-373MG ATCC; details: U373 MG, read-out: ED50; procedure, shortened: as §7

With `CC(C)=CCCC1(C)C=Cc2c(c3ccccc3n(C)c2=O)O1` (centres undefined) the viability at 4 µM [1] was 98%, the viability at 8.1 µM [2] was 95% and the viability at 16.2 µM [3] was 93%. The viability at 32.3 µM [4] was 78%, the viability at 64.6 µM [5] was 9% and the Activity [6] was 5%. It also gave an Activity [7] of 5.5%, an Activity [8] of 6.5% and an Activity [9] of 14.5%. For the same molecule, the Activity [10] was “Toxic”, the Activity [11] was 4.5% and the Activity [12] was 5.5%. The Activity [13] was 7.4%, the Activity [14] was 24.3% and the Activity [15] was “Toxic”. The Activity [16] was “Toxic”, the Activity [17] was 0% and the Activity [18] was 0%. The Activity [19] was 0%, the Activity [20] was 0% and the Activity [21] was 3.5%. For the same molecule, the Activity [22] was 8%, the Activity [23] was 9% and the Activity [24] was 15.4%. For the same molecule, the Activity [25] was “Toxic”, the Activity [26] was “inactive” and the Activity [27] was “inactive”. The Activity [28] was “inactive”, the EC50 [29] was 28.8 µM and the EC50 [30] was 28.8 µM. The EC50 [31] was 28.8 µM, the EC50 [32] was 28.4 µM and the EC50 [33] was 30.4 µM. The EC50 [34] was 15.2 µM, the EC50 [35] was 6.5 µM and the EC50 [36] was 21.3 µM. The EC50 [37] was 5.2 µM, the EC50 [38] was 28.8 µM and the EC50 [39] was 18.7 µM. For the same molecule, the EC50 [40] was 10 µM and the EC50 [41] was 17.1 µM.

For `COc1ccc2c(c1OC)C(CC1(C)C=Cc3c(c4cccc(OC)c4n(C)c3=O)O1)N(C)c1c-2ccc2cc3c(cc12)OCO3` (centres undefined), the Activity [26] was “inactive”, the Activity [27] was “inactive” and the Activity [28] was “inactive”.
